Assay results published in ChEMBL document CHEMBL3745596, “Chlorophenoxy aminoalkyl derivatives as histamine H(3)R ligands and antiseizure agents” (Bioorg Med Chem, 2016).
Activity calls are given as the source filed them.

Assays:
[1] = Antiproliferative activity against human IMR32 cells assessed as cell viability after 48 hrs by formazan EZ4U dye based assay; conditions: IMR-32, 48 h
Outline: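 HEK-293 (1.5 × 10⁴/well) or IMR-32 (2 × 10⁴/well) cells in DMEM with 10% FBS, 37 °C, 5% CO₂, grown 24 h to about 60% confluence; compounds 0.01–250 µM final, DMSO at most 1%, 48 h.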

[2] = tested on: Mus musculus; test: Anticonvulsant activity in ip dosed CF1 albino mouse assessed as protection against subcutaneous pentetrazole-induced seizure after 0.25 hrs; format: functional
Outline: (§1)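 Male CF-1 mice, ip in 0.5% methylcellulose; pentetrazole at CD97 (85 mg/kg) injected subcutaneously in a loose fold of neck skin. Observed 30 min; absence of even a threshold seizure (single clonic spasm lasting at least 5 s) counted as protection. Scored protected/tested, or ED50.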

[3] = tested on: Mus musculus; test: Anticonvulsant activity in CF1 albino mouse assessed as protection against 6 Hz-psychomotor-induced seizure at 50 mg/kg, ip after 4 hrs; format: functional, organism-based
Outline: (§2)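 Male CF-1 mice, ip suspension in 0.5% methylcellulose. Corneal stimulation 0.2 ms monopolar rectangular pulses at 6 Hz, 32 mA for 3 s via constant-current device; mice without minimal clonic phase seizure counted protected. Groups of four; read at 0.25, 0.5, 1, 2, 4 h; result as protected/tested.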

[4] = tested on: Mus musculus; test: Neurotoxicity in CF1 albino mouse at 30 mg/kg, ip after 4 hrs by rotarod test; format: toxicity, organism-based; conditions: in vivo
Outline: (§3)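 Rotarod neurotoxicity in male albino CF-1 mice dosed ip with compound suspended in 0.5% methylcellulose. Animal placed on a 1 inch diameter knurled plastic rod rotating at 6 rpm. Neurotoxicity scored when the animal falls off three times within 1 min. Readout is number of animals toxic/number tested at the stated time after dosing. TD50 with 95% confidence interval from the quantitative study.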

[5] = tested on: Mus musculus; test: Anticonvulsant activity in CF1 albino mouse assessed as protection against maximal electroshock-induced seizure at 30 mg/kg, ip after 4 hrs; format: functional, organism-based
Outline: (§4)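 Male CF-1 mice dosed ip as suspension in 0.5% methylcellulose. Corneal electrodes deliver 60 Hz alternating current, 50 mA for […], after a drop of 0.5% tetracaine HCl in 0.9% NaCl per eye. Protection means abolition of hindlimb tonic extension; scored as protected/tested, or ED50 with 95% confidence interval.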

[6] = tested on: Mus musculus; test: Anticonvulsant activity in CF1 albino mouse assessed as protection against maximal electroshock-induced seizure at 3 mg/kg, ip after 0.5 hrs; format: functional, organism-based; outline: as §4
[7] = tested on: Mus musculus; test: Neurotoxicity in CF1 albino mouse at 50 mg/kg, ip after 4 hrs by rotarod test; format: toxicity, organism-based; conditions: in vivo; outline: as §3
[8] = tested on: Mus musculus; test: Anticonvulsant activity in CF1 albino mouse assessed as protection against maximal electroshock-induced seizure at 30 mg/kg, ip after 0.5 hrs; format: functional, organism-based; outline: as §4
[9] = tested on: Mus musculus; test: Neurotoxicity in CF1 albino mouse at 3 mg/kg, ip after 0.5 hrs by rotarod test; format: toxicity, organism-based; conditions: in vivo; outline: as §3
[10] = tested on: Mus musculus; test: Anticonvulsant activity in CF1 albino mouse assessed as protection against subcutaneous pentetrazole-induced seizure at 30 mg/kg, ip after 4 hrs; format: functional, organism-based; outline: as §1
[11] = tested on: Mus musculus; test: Anticonvulsant activity in CF1 albino mouse assessed as protection against 6 Hz-psychomotor-induced seizure at 50 mg/kg, ip after 2 hrs; format: functional, organism-based; outline: as §2
[12] = tested on: Mus musculus; test: Anticonvulsant activity in CF1 albino mouse assessed as protection against subcutaneous pentetrazole-induced seizure at 30 mg/kg, ip after 0.5 hrs; format: functional, organism-based; outline: as §1
[13] = tested on: Mus musculus; test: Neurotoxicity in CF1 albino mouse at 30 mg/kg, ip after 0.5 hrs by rotarod test; format: toxicity, organism-based; conditions: in vivo; outline: as §3
[14] = tested on: Mus musculus; test: Anticonvulsant activity in CF1 albino mouse assessed as protection against 6 Hz-psychomotor-induced seizure at 50 mg/kg, ip after 0.5 hrs; format: functional, organism-based; outline: as §2
[15] = tested on: Mus musculus; test: Neurotoxicity in CF1 albino mouse at 300 mg/kg, ip after 4 hrs by rotarod test; format: toxicity, organism-based; conditions: in vivo; outline: as §3
[16] = tested on: Mus musculus; test: Anticonvulsant activity in CF1 albino mouse assessed as protection against maximal electroshock-induced seizure at 100 mg/kg, ip after 0.5 hrs; format: functional, organism-based; outline: as §4
[17] = tested on: Mus musculus; test: Anticonvulsant activity in CF1 albino mouse assessed as protection against 6 Hz-psychomotor-induced seizure at 50 mg/kg, ip after 1 hr; format: functional, organism-based; outline: as §2
[18] = tested on: Rattus norvegicus; test: Anticonvulsant activity in Sprague-Dawley rat assessed as protection against maximal electroshock-induced seizure at 30 mg/kg, po; format: functional
[19] = tested on: Mus musculus; test: Anticonvulsant activity in CF1 albino mouse assessed as protection against subcutaneous pentetrazole-induced seizure at 100 mg/kg, ip after 0.5 hrs; format: functional, organism-based; outline: as §1
[20] = tested on: Mus musculus; test: Neurotoxicity in CF1 albino mouse at 100 mg/kg, ip after 4 hrs by rotarod test; format: toxicity, organism-based; conditions: in vivo; outline: as §3
[21] = tested on: Mus musculus; test: Neurotoxicity in CF1 albino mouse at 50 mg/kg, ip after 1 hr by rotarod test; format: toxicity, organism-based; conditions: in vivo; outline: as §3
[22] = tested on: Mus musculus; test: Neurotoxicity in CF1 albino mouse at 10 mg/kg, ip after 0.5 hrs by rotarod test; format: toxicity, organism-based; conditions: in vivo
Outline: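 Rotarod neurotoxicity in male CF-1 mice dosed ip as 0.5% methylcellulose suspension: mouse placed on 1 inch knurled rod rotating at 6 rpm; toxicity when the animal falls off three times within 1 min, with other signs noted. Scored as toxic/tested at 0.5 h and 4 h.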

[23] = tested on: Mus musculus; test: Neurotoxicity in CF1 albino mouse at 50 mg/kg, ip after 2 hrs by rotarod test; format: toxicity, organism-based; conditions: in vivo; outline: as §3
[24] = tested on: Mus musculus; test: Anticonvulsant activity in CF1 albino mouse assessed as protection against maximal electroshock-induced seizure at 10 mg/kg, ip after 0.5 hrs; format: functional, organism-based; outline: as §4
[25] = tested on: Mus musculus; test: Neurotoxicity in CF1 albino mouse assessed as death at 300 mg/kg, ip after 0.5 hrs by rotarod test; format: toxicity, organism-based; conditions: in vivo
Outline: (§5)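 Male albino CF-1 mice dosed ip with compound suspended in 0.5% methylcellulose, then placed on a 1-inch knurled plastic rod turning at 6 rpm. A fall three times within 1 min counted as neurotoxicity. Observations were made at 0.5 h and 4 h after dosing. Result given as animals showing toxicity per animals tested, with the kind of toxicity recorded.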

[26] = tested on: Mus musculus; test: Neurotoxicity in CF1 albino mouse assessed as unable to grasp rotarod and death at 100 mg/kg, ip after 0.5 hrs by rotarod test; format: toxicity, organism-based; conditions: in vivo; outline: as §5
[27] = tested on: Mus musculus; test: Anticonvulsant activity in CF1 albino mouse assessed as protection against maximal electroshock-induced seizure at 100 mg/kg, ip after 4 hrs; format: functional, organism-based; outline: as §4
[28] = tested on: Mus musculus; test: Anticonvulsant activity in CF1 albino mouse assessed as protection against subcutaneous pentetrazole-induced seizure at 100 mg/kg, ip after 4 hrs; format: functional, organism-based; outline: as §1
[29] = target: Histamine H3 receptor (Homo sapiens, UniProt Q9Y5N1); test: Displacement of [3H]-Nalpha-methylhistamine from human recombinant histamine H3 receptor expressed in HEK293 cells after 90 mins; format: cell-based
Histamine H3 receptor, sequence (Q9Y5N1 whole entry): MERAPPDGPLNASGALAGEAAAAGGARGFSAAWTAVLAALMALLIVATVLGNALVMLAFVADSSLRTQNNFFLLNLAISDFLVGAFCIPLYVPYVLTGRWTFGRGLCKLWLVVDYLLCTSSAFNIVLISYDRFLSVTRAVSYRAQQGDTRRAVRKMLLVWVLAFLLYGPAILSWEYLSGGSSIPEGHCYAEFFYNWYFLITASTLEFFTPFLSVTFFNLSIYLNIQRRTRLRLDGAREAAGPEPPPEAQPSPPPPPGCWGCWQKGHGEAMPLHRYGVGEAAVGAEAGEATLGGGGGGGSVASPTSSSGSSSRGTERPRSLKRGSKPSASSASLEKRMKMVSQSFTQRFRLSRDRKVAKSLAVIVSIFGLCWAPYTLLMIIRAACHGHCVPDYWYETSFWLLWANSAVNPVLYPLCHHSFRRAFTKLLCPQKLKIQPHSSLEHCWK

[30] = tested on: Mus musculus; test: Protective index, ratio of TD50 for ip dosed CF1 albino mouse to ED50 for ip dosed CF1 albino mouse assessed as protection against maximal electroshock-induced seizure after 0.25 hrs; format: functional
[31] = tested on: Mus musculus; test: Anticonvulsant activity in ip dosed CF1 albino mouse assessed as protection against maximal electroshock-induced seizure after 0.25 hrs; format: functional; outline: as §4
[32] = tested on: Mus musculus; test: Anticonvulsant activity in CF1 albino mouse assessed as protection against 6 Hz-psychomotor-induced seizure at 50 mg/kg, ip after 0.25 hrs; format: functional, organism-based; outline: as §2

| SMILES | ED50 [2] | Activity [4] | Activity [5] | Activity [6] | Activity [7] | Activity [8] | Activity [9] | Activity [10] | Activity [12] | Activity [13] | Activity [15] | Activity [16] | Activity [18] | Activity [20] | Activity [21] | Activity [22] | Activity [23] | Activity [24] | Activity [25] | Activity [27] | other results |
| --- | --- | --- | --- | --- | --- | --- | --- | --- | --- | --- | --- | --- | --- | --- | --- | --- | --- | --- | --- | --- | --- |
| COc1cccc2c1C(=O)c1c(O)c3c(c(O)c1C2=O)C[C@@](O)(C(=O)CO)C[C@@H]3O[C@H]1C[C@H](N)[C@H](O)[C@H](C)O1 [DOXORUBICIN] |  |  |  |  |  |  |  |  |  |  |  |  |  |  |  |  |  |  |  |  | IC50 [1]: 5.1 nM |
| CCCC(CCC)C(=O)O [VALPROIC ACID] | 220 mg/kg |  |  |  |  |  |  |  |  |  |  |  |  |  |  |  |  |  |  |  |  |
| Clc1cccc(OCCCCCCN2CCCCC2)c1.O=C(O)C(=O)O |  | Non-toxic | inactive | inactive | Non-toxic | Active | Non-toxic | inactive | inactive | Non-toxic | Non-toxic | Active | 25% | Non-toxic | Non-toxic | Non-toxic | Non-toxic | inactive | Toxic | Active | Activity [3]: inactive; Activity [11]: inactive; Activity [14]: inactive; Activity [17]: inactive; Activity [19]: inactive; Activity [26]: Toxic; Activity [28]: inactive; Ki [29]: 255 nM |
| Nc1nnc(-c2cccc(Cl)c2Cl)c(N)n1 [LAMOTRIGINE] | > 40 mg/kg |  |  |  |  |  |  |  |  |  |  |  |  |  |  |  |  |  |  |  | Ratio TD50/ED50 [30]: 4; ED50 [31]: 7.47 mg/kg |
| CCC1(c2ccccc2)C(=O)NC(=O)NC1=O [PHENOBARBITAL] | 13.2 mg/kg |  |  |  |  |  |  |  |  |  |  |  |  |  |  |  |  |  |  |  | ED50 [31]: 21.8 mg/kg |
| CC1CCN(CCCCCCOc2cccc(Cl)c2)CC1.O=C(O)C(=O)O |  | Non-toxic | inactive | inactive | Non-toxic | Active | Non-toxic | inactive | inactive | Non-toxic | Non-toxic | Active | 25% | Non-toxic | Non-toxic | Non-toxic | Non-toxic | inactive | Toxic | Active | Activity [32]: Active; Ki [29]: 412 nM |
